Reference: ChEMBL document CHEMBL1124564, “Ester derivatives of 2,6-bis(1-pyrrolidinylmethyl)-4-benzamidophenol as short-acting antiarrhythmic agents. 1” (J Med Chem, 1989)
Values after ≈ are worked out from the molar mass of the structure shown.

How the values were obtained:
Cavia porcellus = species on record: Cavia porcellus; assay: Inhibition of acetylstrophantidin induced arrhythmia in guinea pig isolated right atria.; format: functional; details: read-out: ED50 (the source's name)
How it was run: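 Isolated atrium in prewarmed 37 °C Krebs on an isometric force transducer, tension about 500 mg, equilibrated 1 h. Arrhythmogen (ethanolic stock) added at 5.0 μg/mL, raised to 7.5 μg/mL after 30 min if no arrhythmia. After 45 min, compound given in incremental doses every 20 min. ED is the cumulative dose restoring sinus rhythm for at least 3 min.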

[1] = Distribution coefficient of compound was determined in octanol-water system; format: physicochemical
[2] = Biological half-life was evaluated in whole human blood; format: ADME, organism-based
How it was run: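 Fresh heparinized blood from male volunteers and compound in saline preincubated separately 5 min at 37 °C, then mixed 1:1 (final 25 μg/mL) and shaken at 37 °C for 0, 1, 2.5, 5.0, 10, 20, 30 and 60 min. Stopped with acetonitrile, proteins spun down, supernatant assayed by HPLC on phenyl column. Half-life is the time to 50% loss of compound.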

Canis familiaris = species on record: Canis familiaris; assay: Inhibition of ouabain induced arrhythmia in the dog.; format: functional, Canis lupus familiaris
How it was run: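 Adult male mongrel dogs (10–17 kg) under pentobarbital (30 mg/kg iv), intubated, spontaneous breathing, lead II ECG. Ouabain iv bolus: 40 μg/kg, then 20 μg/kg at 30 min, then 5–10 μg/kg every 15 min until stable ventricular arrhythmia (>95% ectopic complexes) lasted 15 min. Compound infused iv at 0.5 mg/kg per min until sinus rhythm held ≥10 min.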

Structure (SMILES) | EC50 (Cavia porcellus) [mg/L] | Distribution coefficient [1] | half-life [2] [min] | Active dose (Canis familiaris) [mg/kg]
O=C(O)Cc1cc(CN2CCCC2)c(O)c(CN2CCCC2)c1 | > 200 | – | – | –
CC(C)OC(=O)CCc1cc(CN2CCCC2)c(O)c(CN2CCCC2)c1 | 4 (≈ 10.7 µM) | 0.62 | – | –
CC(C)COC(=O)Cc1cc(CN2CCCC2)c(O)c(CN2CCCC2)c1 | 5 (≈ 13.4 µM) | 1.25 | 8.7 | 11.8
CCCCOC(=O)CCCc1cc(CN2CCCC2)c(O)c(CN2CCCC2)c1 | 0.33 (≈ 0.82 µM) | 12.8 | 0.77 | –
CC(C)OC(=O)Cc1cc(CN2CCCC2)c(O)c(CN2CCCC2)c1 | 1 (≈ 2.77 µM) | 0.39 | – | –
O=C(O)c1cc(CN2CCCC2)c(O)c(CN2CCCC2)c1 | > 30 | – | – | >60
CC(C)OC(=O)c1cc(CN2CCCC2)c(O)c(CN2CCCC2)c1 | 11.4 (≈ 32.9 µM) | 0.37 | – | –
CC(C)COC(=O)CCCc1cc(CN2CCCC2)c(O)c(CN2CCCC2)c1 | 2 (≈ 4.97 µM) | 7.24 | 1.96 | –
CCCCOC(=O)CCc1cc(CN2CCCC2)c(O)c(CN2CCCC2)c1 | 2.5 (≈ 6.43 µM) | 2 | 22.1 | 11
CCOC(=O)CCc1ccc(NC(=O)c2cc(CN3CCCC3)c(O)c(CN3CCCC3)c2)cc1 | – | – | – | 10.9
CCOC(=O)/C=C/c1ccc(NC(=O)c2cc(CN3CCCC3)c(O)c(CN3CCCC3)c2)cc1 | – | – | – | 17.5
CC(C)COC(=O)CCc1cc(CN2CCCC2)c(O)c(CN2CCCC2)c1 | 14 (≈ 36 µM) | 1.54 | 25.9 | 5
CCOC(=O)c1ccccc1NC(=O)c1cc(CN2CCCC2)c(O)c(CN2CCCC2)c1 | – | – | – | 1.75
CCOC(=O)Cc1cc(CN2CCCC2)c(O)c(CN2CCCC2)c1 | 17.2 (≈ 49.6 µM) | 0.18 | – | >7.5
CC(C)COC(=O)c1cc(CN2CCCC2)c(O)c(CN2CCCC2)c1 | 2.3 (≈ 6.38 µM) | 1.47 | – | –
CCCOC(=O)CCc1cc(CN2CCCC2)c(O)c(CN2CCCC2)c1 | 7 (≈ 18.7 µM) | 0.78 | 36.1 | 3
CCCOC(=O)Cc1cc(CN2CCCC2)c(O)c(CN2CCCC2)c1 | 10.3 (≈ 28.6 µM) | 0.43 | 18.5 | 8.8
CCC(C)OC(=O)c1cc(CN2CCCC2)c(O)c(CN2CCCC2)c1 (configuration not stated) | 6.7 (≈ 18.6 µM) | 1.12 | – | 6.8
O=C(O)CCc1cc(CN2CCCC2)c(O)c(CN2CCCC2)c1 | > 1000 | – | – | –
CCCCOC(=O)Cc1cc(CN2CCCC2)c(O)c(CN2CCCC2)c1 | 13.3 (≈ 35.5 µM) | 1.5 | 9.5 | 7.3
CCOC(=O)c1ccc(NC(=O)c2cc(CN3CCCC3)c(O)c(CN3CCCC3)c2)cc1 | – | – | – | 19
O=C(Nc1ccccc1)c1cc(CN2CCCC2)c(O)c(CN2CCCC2)c1 | 11 (≈ 29 µM) | 0.42 | – | 2.5
CCCOC(=O)CCCc1cc(CN2CCCC2)c(O)c(CN2CCCC2)c1 | – | – | 2.1 | –
O=C(NCC1CCCCN1)c1cc(OCC(F)(F)F)ccc1OCC(F)(F)F (configuration not stated) [FLECAINIDE] | 6 (≈ 14.5 µM) | 13.71 | – | 2.3
CCN(CC)CC(=O)Nc1c(C)cccc1C [LIDOCAINE] | 6 (≈ 25.6 µM) | 19.19 | – | 10.1
